What was measured:
fungal IPC synthase = details: in words; cited from earlier work
[1] = biological target: the F158Y and A240C mutations (Aur1-Kei1 mutant complexes); test: MST
[2] = biological target: His-tagged S. cerevisiae IPC synthase complex (Aur1-Kei1), wild type (S. cerevisiae) (UniProt P36107); test: MST
[3] = biological target: His-tagged Aur1-Kei1 complex with Aur1 H157Y (S. cerevisiae) (UniProt P36107); test: MST
[4] = system: unpurified membrane-embedded IPC synthase; details: cited from earlier work
Aur1-Kei1 complex = test: Thermal shift assay; assay type: binding, Saccharomyces cerevisiae; details: 10 µM PI or 10 µM C6-ceramide, 1 h at 4 °C, 5% DMSO; compared to the control
In short: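 nanoDSF on 0.1 mg/mL purified complex in 25 mM HEPES pH 7.5, 150 mM NaCl, 0.01% LMNG. Protein was held 1 h at 4 °C with final 10 µM PI or 10 µM C6-ceramide in 5% DMSO. Intrinsic fluorescence at 330 and 350 nm was read from 35 to 95 °C at […]. Tm was taken from the first-derivative peak of Em350/Em330, averaged over three measurements.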

cryo-EM structure = biological target: the molecule itself; test: cryo-EM structure
[5] = biological target: the molecule itself; test: SEC + cross-linking + native gel or EMSA

## CCCCCCCCCC[C@H](C)[C@@H](O)[C@@H](C)/C=C(C)/C=C(\C)C(=O)[C@H](C)/C=C(\C)C(=O)O[C@H](CO)[C@@H](O)[C@H](O)C(=O)O [khafrefungin]
Fungal IPC synthase
  inhibition of fungal IPC synthase: effective inhibitors of fungal IPC synthase

## C=C1/C=C(\C)[C@H](CC)CC(=O)[C@H](C)C(=O)[C@@](O)(CO)C/C(OC)=C/[C@@H](C)C1 [rustmicin]
Fungal IPC synthase
  inhibition of fungal IPC synthase: effective inhibitors of fungal IPC synthase

## Aureobasidin A (peptide)
[1]
  fold weakening of the binding affinity against the WT complex: 1.5 to 2 fold
[2]
  Kd: 57.7 nM
[3]
  fold reduction in binding affinity against the WT complex: 30 fold

## ceramide
[4]
  kinetic value for ceramide: 3 µM
Aur1-Kei1 complex
  effect on protein stability: did not enhance protein stability

B1: S. cerevisiae Aur1, catalytic subunit of IPC synthase (enzyme)
chain: MANPFSRWFLSERPPNCHVADLETSLDPHQTLLKVQKYKPALSDWVHYIFLGSIMLFVFITNPAPWIFKILFYCFLGTLFIIPATSQFFFNALPILTWVALYFTSSYFPDDRRPPITVKVLPAVETILYGDNLSDILATSTNSFLDILAWLPYGLFHFGAPFVVAAILFVFGPPTVLQGYAFAFGYMNLFGVIMQNVFPAAPPWYKILYGLQSANYDMHGSPGGLARIDKLLGINMYTTAFSNSSVIFGAFPSLHSGCATMEALFFCYCFPKLKPLFIAYVCWLWWSTMYLTHHYFVDLMAGSVLSYVIFQYTKYTHLPIVDTSLFCRWSYTSIEKYDISKSDPLAADSNDIESVPLSNLELDFDLNMTDEPSVSPSLFDGSTSVSRSSATSITSLGVKRA
modifications: two major bands likely correspond to the glycosylated and non-glycosylated forms (sites not given)
cryo-EM structure
  stoichiometry N: 2

B2: S. cerevisiae IPC synthase complex (Aur1-Kei1 complex), wild type (complex)
chain 1: MANPFSRWFLSERPPNCHVADLETSLDPHQTLLKVQKYKPALSDWVHYIFLGSIMLFVFITNPAPWIFKILFYCFLGTLFIIPATSQFFFNALPILTWVALYFTSSYFPDDRRPPITVKVLPAVETILYGDNLSDILATSTNSFLDILAWLPYGLFHFGAPFVVAAILFVFGPPTVLQGYAFAFGYMNLFGVIMQNVFPAAPPWYKILYGLQSANYDMHGSPGGLARIDKLLGINMYTTAFSNSSVIFGAFPSLHSGCATMEALFFCYCFPKLKPLFIAYVCWLWWSTMYLTHHYFVDLMAGSVLSYVIFQYTKYTHLPIVDTSLFCRWSYTSIEKYDISKSDPLAADSNDIESVPLSNLELDFDLNMTDEPSVSPSLFDGSTSVSRSSATSITSLGVKRA
chain 2: MRSSLLTLPKSFLGFMPLYLAVEIVLGISILNKCSGAYGILALFTGHPLDFMQWIAYLWSVFTLIVFSQGLYLIHKPNLLVFSQICVLYTIDTISTCFFTLWFTTQWFTLEDTANIDGNNALQSNPISTGKLTERGIDISKQSATESYEYTMTILITLVSLIFRFYFNFILASFVQELLHHPKYLVDRDDVEQNLKNKPIWKRLWAKSQKGCYKLCKNLLE
modifications: two major bands likely correspond to the glycosylated and non-glycosylated forms (sites not given)
[5]
  stoichiometry N: 2

Reference: paper PMC12122681 (Nature Communications, 2025)
